Assay results from ChEMBL document CHEMBL1125204, “Synthesis and biological activity of sinefungin analogues” (J Med Chem, 1991).

Key:
[1] = It is the ratio of Ki value to that of Km.; type: ADME
Method in brief: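 Ki/Km ratio for protein-carboxyl methyltransferase in cell-free promastigote extracts, α-globulin as substrate. Ki and Km read from Lineweaver–Burk plots.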

Leishmania donovani [2] = test: Thymidine uptake and incorporation in Leishmania donovani promastigotes measured in the TCA soluble material at a concentration 23.3 uM in the presence of sinefungin (0.026 uM).; type: functional
Method in brief: (§1)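 Promastigotes at 5×10^8 cells/mL in DMEM/RPMI/FCS medium at 26 °C, equilibrated 3–4 h, then exposed 4 h to compound alone or with 0.026 μM sinefungin. Labelled 1 h with 2.5 μCi/mL [methyl-3H]thymidine and washed in cold PBS. Uptake taken from cold TCA-soluble fraction, incorporation from TCA-insoluble fraction. Protein measured by Lowry method.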

Leishmania donovani [3] = test: Thymidine uptake and incorporation in Leishmania donovani promastigotes measured in the TCA insoluble material at a concentration 11.6 uM.; type: functional; method in brief: as §1
Leishmania donovani [4] = test: Cell growth of Leishmania donovani promastigotes measured at 0h of 0.26 uM sinefungin treatment before compound (260 uM) addition.; type: functional
Method in brief: (§2)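 L. donovani LRC L-52 promastigotes, 0.5×10^6 in 500 μL, grown at 26 °C in 45% DMEM/45% RPMI 1640 (25 mM HEPES pH 7.4) with 10% heat-inactivated FCS. Compounds in water added with 0.26 μM sinefungin. Duplicate wells beside untreated cultures; hemacytometer counts; growth inhibition expressed as % of untreated.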

Leishmania donovani [5] = test: Cell growth of Leishmania donovani promastigotes measured at 24 hr of 0.26 uM sinefungin treatment before compound (260 uM) addition.; type: functional; method in brief: as §2
Leishmania donovani [6] = test: Cell growth of Leishmania donovani promastigotes measured at 48 hr of 0.26 uM sinefungin treatment before compound (260 uM) addition.; type: functional; method in brief: as §2
Leishmania donovani [7] = test: Thymidine uptake and incorporation in Leishmania donovani promastigotes measured in the TCA soluble material at a concentration 11.6 uM.; type: functional; method in brief: as §1
Leishmania donovani [8] = test: Thymidine uptake and incorporation in Leishmania donovani promastigotes measured in the TCA insoluble material at a concentration 11.6 uM in the presence of sinefungin (0.026 uM).; type: functional; method in brief: as §1
Leishmania donovani [9] = test: Cell growth of Leishmania donovani promastigotes measured at 16h of 0.26 uM sinefungin treatment before compound (260 uM) addition.; type: functional; method in brief: as §2
Leishmania donovani [10] = test: Thymidine uptake and incorporation in Leishmania donovani promastigotes measured in the TCA insoluble material at a concentration 23.3 uM in the presence of sinefungin (0.026 uM).; type: functional; method in brief: as §1
Leishmania donovani [11] = test: Thymidine uptake and incorporation in Leishmania donovani promastigotes measured in the TCA soluble material at a concentration 23.3 uM.; type: functional; method in brief: as §1
Leishmania donovani [12] = test: Thymidine uptake and incorporation in Leishmania donovani promastigotes measured in the TCA insoluble material at a concentration 23.3 uM.; type: functional; method in brief: as §1
Leishmania donovani [13] = test: (§3) Apparent kinetic activity measured for protein carboxyl methyltransferase in Leishmania donovani promastigotes; type: organism-based
Method in brief: (§4)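 Cell-free extracts of L. donovani promastigotes (strain LRC L-52) assayed for S-adenosylmethionine:protein-carboxyl methyltransferase activity, with α-globulin as the methyl-accepting substrate. Kinetic constants came from Lineweaver–Burk plots and were expressed as a Ki/Km ratio. Protein was measured by the Bradford dye-binding method against a bovine serum albumin standard.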

Leishmania donovani [14] = test: Cell growth of Leishmania donovani promastigotes measured at 0h of 0.26 uM sinefungin treatment before compound (130 uM) addition.; type: functional; method in brief: as §2
Leishmania donovani [15] = test: Thymidine uptake and incorporation in Leishmania donovani promastigotes measured in the TCA insoluble material at a concentration 130 uM in the presence of sinefungin (0.026 uM).; type: functional; method in brief: as §1
Leishmania donovani [16] = test: Cell growth of Leishmania donovani promastigotes measured at 24 hr of 0.26 uM sinefungin treatment before compound (130 uM) addition.; type: functional; method in brief: as §2
Leishmania donovani [17] = test: Thymidine uptake and incorporation in Leishmania donovani promastigotes measured in the TCA soluble material at a concentration 130 uM in the presence of sinefungin (0.026 uM).; type: functional; method in brief: as §1
Leishmania donovani [18] = test: Cell growth of Leishmania donovani promastigotes measured at 48 hr of 0.26 uM sinefungin treatment before compound (130 uM) addition.; type: functional; method in brief: as §2
Leishmania donovani [19] = test: Cell growth of Leishmania donovani promastigotes measured at 0h of 0.26 uM sinefungin treatment before compound addition.; type: functional; method in brief: as §2
Leishmania donovani [20] = test: Thymidine uptake and incorporation in Leishmania donovani promastigotes measured in the TCA insoluble material.; type: functional; method in brief: as §1
Leishmania donovani [21] = test: Thymidine uptake and incorporation in Leishmania donovani promastigotes measured in the TCA soluble material in the presence of sinefungin (0.026 uM).; type: functional; method in brief: as §1
Leishmania donovani [22] = test: Thymidine uptake and incorporation in Leishmania donovani promastigotes measured in the TCA insoluble material in the presence of sinefungin (0.026 uM).; type: functional; method in brief: as §1
Leishmania donovani [23] = test: Thymidine uptake and incorporation in Leishmania donovani promastigotes measured in the TCA soluble material.; type: functional; method in brief: as §1
Leishmania donovani [24] = test: Cell growth of Leishmania donovani promastigotes measured at 24 hr of 0.26 uM sinefungin treatment before compound (148 uM) addition.; type: functional; method in brief: as §2
Leishmania donovani [25] = test: Cell growth of Leishmania donovani promastigotes measured at 0h of 0.26 uM sinefungin treatment before compound (148 uM) addition.; type: functional; method in brief: as §2
Leishmania donovani [26] = test: Thymidine uptake and incorporation in Leishmania donovani promastigotes measured in the TCA soluble material at a concentration 1.25 uM in the presence of sinefungin (0.026 uM).; type: functional; method in brief: as §1
Leishmania donovani [27] = test: Thymidine uptake and incorporation in Leishmania donovani promastigotes measured in the TCA soluble material at a concentration 1.25 uM.; type: functional; method in brief: as §1
Leishmania donovani [28] = test: Thymidine uptake and incorporation in Leishmania donovani promastigotes measured in the TCA insoluble material at a concentration 1.25 uM in the presence of sinefungin (0.026 uM).; type: functional; method in brief: as §1
Leishmania donovani [29] = test: Thymidine uptake and incorporation in Leishmania donovani promastigotes measured in the TCA insoluble material at a concentration 1.25 uM.; type: functional; method in brief: as §1
Leishmania donovani [30] = test: Thymidine uptake and incorporation in Leishmania donovani promastigotes measured in the TCA insoluble material at a concentration 2.1 uM.; type: functional; method in brief: as §1
Leishmania donovani [31] = test: Thymidine uptake and incorporation in Leishmania donovani promastigotes measured in the TCA soluble material at a concentration 2.1 uM.; type: functional; method in brief: as §1
Leishmania donovani [32] = test: Thymidine uptake and incorporation in Leishmania donovani promastigotes measured in the TCA soluble material at a concentration 2.1 uM in the presence of sinefungin (0.026 uM).; type: functional; method in brief: as §1
Leishmania donovani [33] = test: Thymidine uptake and incorporation in Leishmania donovani promastigotes measured in the TCA insoluble material at a concentration 2.1 uM in the presence of sinefungin (0.026 uM).; type: functional; method in brief: as §1
Leishmania donovani [34] = test: Cell growth of Leishmania donovani promastigotes measured at 24 hr of 0.26 uM sinefungin treatment before compound (156 uM) addition.; type: functional; method in brief: as §2
Leishmania donovani [35] = test: Cell growth of Leishmania donovani promastigotes measured at 48 hr of 0.26 uM sinefungin treatment before compound (156 uM) addition.; type: functional; method in brief: as §2
Leishmania donovani [36] = test: Cell growth of Leishmania donovani promastigotes measured at 0h of 0.26 uM sinefungin treatment before compound (156 uM) addition.; type: functional; method in brief: as §2
Leishmania donovani [37] = test: as §3; type: ADME, organism-based; details: in vitro; method in brief: as §4

## Nc1ncnc2c1ncn2[C@@H]1O[C@H](CC(N)CCCC(O)CO)[C@@H](O)[C@H]1O (stereo partly specified)
[1]
  Ratio: 8.3
Leishmania donovani [2]
  Thymidine uptake: 1230950 c.p.m. (mg of protein)-1
Leishmania donovani [3]
  Thymidine uptake: 3148603 c.p.m. (mg of protein)-1
Leishmania donovani [4]
  Cell growth: 100%
Leishmania donovani [5]
  Cell growth: 59%
Leishmania donovani [6]
  Cell growth: 41%
Leishmania donovani [7]
  Thymidine uptake: 823954 c.p.m. (mg of protein)-1
Leishmania donovani [8]
  Thymidine uptake: 3391425 c.p.m. (mg of protein)-1
Leishmania donovani [9]
  Cell growth: 92%
Leishmania donovani [10]
  Thymidine uptake: 3097327 c.p.m. (mg of protein)-1
Leishmania donovani [11]
  Thymidine uptake: 1020493 c.p.m. (mg of protein)-1
Leishmania donovani [12]
  Thymidine uptake: 4079585 c.p.m. (mg of protein)-1
Leishmania donovani [13]
  Ki: 446 µM

## C=CCCCC(N)C[C@H]1OC(n2cnc3c(N)ncnc32)[C@H](O)[C@@H]1O (stereo partly specified)
[1]
  Ratio: 15.9
Leishmania donovani [14]
  Cell growth: 97%
Leishmania donovani [15]
  Thymidine uptake: 2880449 c.p.m. (mg of protein)-1
Leishmania donovani [16]
  Cell growth: 65%
Leishmania donovani [17]
  Thymidine uptake: 1703083 c.p.m. (mg of protein)-1
Leishmania donovani [13]
  Ki: 877 µM
Leishmania donovani [18]
  Cell growth: 41%

## Nc1ncnc2c1ncn2C1O[C@H](C[C@@H](N)CC[C@@H](N)C(=O)O)[C@@H](O)[C@H]1O (stereo partly specified)
Leishmania donovani [19]
  Cell growth: 15%
Leishmania donovani [20]
  Thymidine uptake: 956745 c.p.m. (mg of protein)-1
Leishmania donovani [21]
  Thymidine uptake: 1583862 c.p.m. (mg of protein)-1
Leishmania donovani [22]
  Thymidine uptake: 2197110 c.p.m. (mg of protein)-1
Leishmania donovani [23]
  Thymidine uptake: 1741329 c.p.m. (mg of protein)-1

## NCCC(CN)C[C@H]1OC(n2cnc3c(N)ncnc32)[C@H](O)[C@@H]1O (stereo partly specified)
[1]
  Ratio: 23.3
Leishmania donovani [24]
  Cell growth: 80%
Leishmania donovani [25]
  Cell growth: 93%
Leishmania donovani [13]
  Ki: 1120 µM

## Nc1ncnc2c1ncn2[C@@H]1O[C@H](CC(N)CCCC(=O)O)[C@@H](O)[C@H]1O (stereo in doubt; 3a)
[1]
  Ratio: 3
Leishmania donovani [26]
  Thymidine uptake: 1556483 c.p.m. (mg of protein)-1
Leishmania donovani [27]
  Thymidine uptake: 1499100 c.p.m. (mg of protein)-1
Leishmania donovani [28]
  Thymidine uptake: 1459000 c.p.m. (mg of protein)-1
Leishmania donovani [29]
  Thymidine uptake: 1772064 c.p.m. (mg of protein)-1
Leishmania donovani [13]
  Ki: 165 µM

## Nc1ncnc2c1ncn2[C@@H]1O[C@H](CC(N)CCCC(=O)O)[C@@H](O)[C@H]1O (stereo in doubt; 3b)
[1]
  Ratio: 6.9
Leishmania donovani [30]
  Thymidine uptake: 3284127 c.p.m. (mg of protein)-1
Leishmania donovani [31]
  Thymidine uptake: 1161185 c.p.m. (mg of protein)-1
Leishmania donovani [32]
  Thymidine uptake: 1973260 c.p.m. (mg of protein)-1
Leishmania donovani [33]
  Thymidine uptake: 1861835 c.p.m. (mg of protein)-1
Leishmania donovani [13]
  Ki: 380 µM

## Nc1ncnc2c1ncn2[C@@H]1O[C@H](CC2CCNC2)[C@@H](O)[C@H]1O (stereo in doubt; 6a)
[1]
  Ratio: 2.1
Leishmania donovani [34]
  Cell growth: 74%
Leishmania donovani [35]
  Cell growth: 37%
Leishmania donovani [13]
  Ki: 103 µM
Leishmania donovani [36]
  Cell growth: 83%

## Nc1ncnc2c1ncn2[C@@H]1O[C@H](CC2CCNC2)[C@@H](O)[C@H]1O (stereo in doubt; 6b)
[1]
  Ratio: 2.9
Leishmania donovani [13]
  Ki: 140 µM

## C[S+](CC[C@H](N)C(=O)[O-])C[C@H]1O[C@@H](n2cnc3c(N)ncnc32)[C@H](O)[C@@H]1O (stereo partly specified) [ADEMETIONINE]
Leishmania donovani [37]
  Km: 55 µM

## Nc1ncnc2c1ncn2[C@@H]1O[C@H](CSCC[C@H](N)C(=O)O)[C@@H](O)[C@H]1O [S-ADENOSYLHOMOCYSTEINE]
[1]
  Ratio: 0.13
Leishmania donovani [13]
  Ki: 7.2 µM
